# SENP7 block: blocks the human protease SENP7; inhibition, % at 5 µM; AID 434973; recombinant SENP7, Z-RLRGG-aminoluciferin luminescence, 40 min; hit rate 1.5% among 330,000;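 active = inhibition above about 50% at the single test dose, limit read from the data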
# Target sequence (Q9BQF6 706-1050 limits assumed): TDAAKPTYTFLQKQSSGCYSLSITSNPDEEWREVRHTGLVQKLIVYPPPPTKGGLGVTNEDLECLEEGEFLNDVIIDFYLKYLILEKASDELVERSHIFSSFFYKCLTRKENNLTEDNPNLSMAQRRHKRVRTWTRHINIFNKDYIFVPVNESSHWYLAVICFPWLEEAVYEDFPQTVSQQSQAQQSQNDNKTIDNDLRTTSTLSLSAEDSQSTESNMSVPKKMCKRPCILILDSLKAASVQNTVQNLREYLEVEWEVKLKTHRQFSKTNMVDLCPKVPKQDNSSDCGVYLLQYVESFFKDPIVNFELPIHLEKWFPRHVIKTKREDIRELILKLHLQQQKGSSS
# SENP1 FRET inh: blocks the human SENP1 SUMO protease catalytic domain; recombinant SENP1 catalytic domain, CyPet-SUMO1-YPet FRET cleavage; inhibition, % at 10 µM; Q9P0U3; AID 624204; hit rate 0.21% among 360,000;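 active = inhibition at least 30% at 10 µM, raw YFP signal under a set limit, fluorescence ratio 0.5 to 1.5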
# Target sequence (Q9P0U3 419-644 limits assumed): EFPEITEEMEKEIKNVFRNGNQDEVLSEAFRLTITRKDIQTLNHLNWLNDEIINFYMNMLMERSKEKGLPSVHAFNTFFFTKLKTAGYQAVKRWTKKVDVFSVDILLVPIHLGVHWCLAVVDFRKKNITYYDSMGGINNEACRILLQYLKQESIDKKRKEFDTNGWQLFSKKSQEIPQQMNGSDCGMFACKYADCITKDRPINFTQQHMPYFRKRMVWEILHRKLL
#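 material = recombinant human SENP1 catalytic domain, His6-tagged | quantity = 20 pM enzyme | reagent = 25 nM SUMO1 FRET substrate | compound dosing = 10 µM single point, 0.5% DMSO | timing = 50 min enzyme reaction, room temperature, light-protected | detection = FRET, CFP and YFP emission | control set = no-enzyme low, enzyme-DMSO high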
# SENP8 block-1: blocks the human protease SENP8. Q96LD8. purified SENP8, Z-RLRGG-aminoluciferin cleavage, luminescence. inhibition, % at 10 µM. hit rate 1.2% among 330,000. AID 2540; in the data active = inhibition above about 50%
# SENP6 block: SENP6 protease inhibition. Q9GZR1. Recombinant SENP6 catalytic domain, aminoluciferin luminescence. inhibition, % at 10 µM. hit rate 1.8% among 330,000. AID 2599;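 active = inhibition above about 50% at the single tested dose, limit read from the data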
# SENP8 block-2: SENP8 (human) protease inhibition. Q96LD8. recombinant SENP8, Nedd8 substrate fluorescence. inhibition, % at 20 µM. hit rate 0.64% among 360,000. AID 602440; in the data active = inhibition mostly above about 40%, no sharp cut-off; inactive = mostly below about 27%
# SENP8 conf: confirmation of human SENP8 protease inhibitors. shares compounds with SENP8 block-2. AID 624319. hit rate 15% among 1,400. purified SENP8, Nedd8-AMC/pro-Nedd8 cleavage fluorescence, 30 min. inhibition, % at 25 µM; in the data active = inhibition mostly above about 39%, no sharp cut-off; inactive = mostly below about 34%
# Numbers stand for hits; n = inactive; x = not tested or not shown. An excerpt weighted towards active compounds, which were near 2.5% of everything screened.
SMILES,SENP7 block,SENP1 FRET inh,SENP8 block-1,SENP6 block,SENP8 block-2,SENP8 conf
CCN(CC)S(=O)(=O)c1ccc(N/N=C/c2ccccc2OCC(=O)O)c([N+](=O)[O-])c1,n,n,n,n,51,n
O=C(CCc1nc2ccccc2[nH]1)N1CCc2ccccc2C1,n,n,n,n,45,54
Nc1sccc1C(=O)NC1CC1,x,n,x,x,n,x
O=C1CC(c2ccco2)CC(O)=C1C=NCC1CCNCC1 (centres undefined),n,n,n,n,65.3,n
CC1(c2ccccc2)CC(C)(C)n2c(O)c(C3=NC(=S)NC3=O)c3cccc1c32 (centres undefined),n,n,n,n,50,n
CCN(CC)C(=O)Cc1ccccc1,n,n,n,n,42.4,n
COc1ccc(NC(=O)NNc2cc(N3CCOCC3)nc(N3CCOCC3)n2)cc1,n,n,n,n,44.1,n
CCC(=O)NC(c1cccs1)c1cc([N+](=O)[O-])c2cccnc2c1OC (centres undefined),x,n,x,x,95.9,n
Cc1cccc(N2CN(S(=O)(=O)c3cccc([N+](=O)[O-])c3)c3nc4ccccc4nc32)c1,n,n,n,n,n,x
CCOC(=O)N1CCC(Nc2ccc(N3C(=O)C4CCCCC4C3=O)cc2[N+](=O)[O-])CC1 (centres undefined),n,n,n,n,37.8,n
CCCCCCN1C=CC=C/C1=C/C=C(C#N)C#N,n,n,n,n,50,n
CC(C)[C@H](NC(=O)N1CC(=O)Nc2ccccc21)C(=O)N[C@H](Cc1c[nH]c2ccccc12)C(=O)O,n,n,n,n,44.0,n
C#CCNC(=O)C1=C[C@H](C2CCCCC2)[C@@H](CCCO)[C@H](OCC)O1,n,n,n,n,n,x
Cc1nc(SCC(=O)Nc2ccccc2Cl)c2c(C)c(C)sc2n1,n,n,n,n,n,x
CC(OC(=O)c1cccc(-n2cnnn2)c1)C(=O)Nc1cccc(Cl)c1 (centres undefined),n,n,n,n,n,x
O=C(NCCCn1ccnc1)c1cc(-c2cccc(O)c2)on1,n,n,n,n,n,x
c1ccc(NC2=NCCN2CCC2CCCCC2)cc1,n,n,n,n,n,x
CCOc1cc(/C=C2\N=C(SC)SC2=O)cc([N+](=O)[O-])c1OC(C)=O,n,n,n,n,45.4,n
COc1ccc(N/C=C/c2nc(SC)nnc2C)cc1,n,n,n,n,36,n
CCCCCCN1C=CC(=C/C=C(\C#N)C(=O)OCC)C=C1,n,n,n,n,36,n
Cc1[nH][nH]c(=O)c1C(c1ccc(-c2ccc(Cl)c(Cl)c2)o1)c1c(C)[nH][nH]c1=O,n,n,n,n,74,63
CN(C)C=Nc1c(Br)cc(Br)c2nonc12,n,n,n,n,58,45
CCOC(=O)N1CCN(c2c(NCc3ccccc3Cl)c(=O)c2=O)CC1,n,n,n,n,n,x
COc1ccc(C(=O)Nc2ccc(S(=O)(=O)N3CCOCC3)cc2)cc1OC,n,n,n,n,n,x
COc1cc(O)c2c(c1)OC(c1ccc(O)cc1)CC2=O (centres undefined),n,n,n,n,74,n
SMILES,SENP7 block,SENP1 FRET inh,SENP8 block-1,SENP6 block,SENP8 block-2,SENP8 conf
O=c1ccn([C@@H]2O[C@H](CNCc3cccc4c3sc3ccccc34)[C@@H](O)[C@H]2O)c(=O)[nH]1,x,n,x,x,n,x
CCOC(=O)[C@]12CCC=C1N(Cc1ccc3c(c1)OCO3)C(=O)[C@H](CC(=O)N1CCC(c3ccccc3)CC1)C2,x,n,x,x,n,x
CC(=O)c1cccc(NS(=O)(=O)N2CCCCC2)c1,n,n,n,n,41,n
Cc1ccc(C(=O)NCC(=O)OCC(=O)N(CC(C)C)c2c(N)n(Cc3ccccc3)c(=O)[nH]c2=O)cc1,n,n,n,n,32,n
COc1ccc(-c2cc(=O)n(CCC#N)[nH]2)cc1,n,n,n,n,43,n
CC(C)C1NCCc2c1sc1ccccc21 (centres undefined),n,n,n,n,42.7,n
Cc1ccc(NC(=O)c2ccc(Nc3c([N+](=O)[O-])cc([N+](=O)[O-])cc3[N+](=O)[O-])cc2)cc1,n,n,n,n,42,n
Cc1ccc(C(=O)COc2ccccc2-c2ccccc2)cc1,n,n,n,n,45.2,n
CCCN1C=CC(=CC=C(C#N)C#N)C=C1,n,n,n,n,50,n
O=c1cc(CN2CCN(c3ccc(Cl)c(Cl)c3)CC2)c2ccccc2o1,x,n,x,x,n,x
COc1ccc(C(=O)CCC(=O)N2CCN(c3ccc(C)cc3)C(C)C2)cc1 (centres undefined),n,n,n,n,n,x
COc1ccc(CN2C(=NC(=O)C3CC3)SC3CS(=O)(=O)CC32)cc1OC (centres undefined),n,n,n,n,n,x
COC(=O)CCCC1=CC2=C(c3ccccc3)C(=O)C(C)(OC(=O)C3CCCC3)C(=O)C2=CN1CCCCO (centres undefined),n,n,n,n,48,66
Cc1oc2cc([N+](=O)[O-])c(O)c([N+](=O)[O-])c2c1C(=O)c1ccc(Cl)cc1,n,n,n,n,42,n
Cc1ccc(NC(=O)c2ccc(C(C)(C)C)cc2)cc1[N+](=O)[O-],n,n,n,n,n,x
O=[N+]([O-])c1cc(S(=O)(=O)N2CCCC2)ccc1N/N=C/c1ccncc1,n,n,n,n,47,n
CCOc1ccc(OCC(=O)NCCS(=O)(=O)N2CCN(c3ccccc3)CC2)cc1,x,n,x,x,n,x
NS(=O)(=O)c1ccc(N/N=C/c2cn(-c3ccccc3)nc2-c2ccccc2)c([N+](=O)[O-])c1,n,n,n,n,54,n
COCCn1c(N)c(C(=O)c2cccc(S(=O)(=O)N3CCCCCC3)c2)c(=O)[nH]c1=O,n,n,n,n,n,x
Cc1ccc(NC(=O)c2ccc(NCCN)c([N+](=O)[O-])c2)cc1,n,n,n,n,n,x
CCOC(=O)C(=CNNc1ccccc1)C(=O)OCC,n,n,n,n,45,n
O=C1CCC(=O)N1c1ccc(CSc2nc3ccccc3[nH]2)cc1,n,n,n,n,n,x
COc1ccc([C@H]2C[C@@H](n3cc(-c4ccc(F)cc4)nn3)[C@H](O)CN2C(=O)C2CCCCC2)cc1,x,n,x,x,n,x
COCCNC(=S)N/N=C/c1ccc([N+](=O)[O-])cc1,n,n,n,n,42.7,n
C(=N\NC(=Nc1ccccc1)c1ccccn1)/c1ccccn1,n,n,n,n,40,n
SMILES,SENP7 block,SENP1 FRET inh,SENP8 block-1,SENP6 block,SENP8 block-2,SENP8 conf
COc1ccccc1NC(=O)CCSc1nc(C)cc(C)n1,n,n,n,n,n,x
O=C(OCn1nnc2ccccc2c1=O)C1CCCCC1,n,n,n,n,42.4,n
COc1ccc(-c2ccc(C(c3c(C)[nH][nH]c3=O)c3c(C)[nH][nH]c3=O)o2)c([N+](=O)[O-])c1,n,n,n,n,38,n
COC(=O)CCCC1=CC2=CC(=O)C(C)(OC(=O)c3cccs3)C(=O)C2=CN1C1CC1 (centres undefined),n,n,n,n,40.7,63.0
CCOC(=O)[C@H](C)N1[C@H](C)[C@H](c2ccccc2)Oc2ccc(Cl)cc2S1(=O)=O,x,n,x,x,n,x
S=C(Nc1cccc2ccccc12)NC1CCCCC1,n,n,n,n,n,x
CCOC(=O)c1c2ccccc2[n+]([O-])n1CCO,n,n,n,n,n,x
CCCCNC(=O)C1(C)CCN1C(=O)c1cc(-c2cccs2)oc1C (centres undefined),x,n,x,x,n,x
Oc1ccc(/C=N/Nc2cc(N3CCOCC3)nc(N3CCOCC3)n2)cc1O,n,n,n,n,n,x
CSc1nncc(/C(C)=N\Nc2ccccc2)n1,n,n,n,n,52,n

# Screening results deposited in PubChem by Sanford-Burnham Center for Chemical Genomics.
